STAT3 blocker: inhibitors of IL-6 induced STAT3 signaling. U3A cells, IL-6 STAT3-luciferase reporter, luminescence; host cell line lacks STAT1. inhibition, % at 5.5 µM. 190,000 tested, 0.89% active. AID 862;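 active = inhibition above the mean inhibition across all screened compounds plus 3 SD, cut at about 44% in these data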;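 also: 0% = DMSO only wells and 100% = 100 µM nifuroxazide control wells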
STAT3 act: STAT3 signaling activation | activation (% of control), % at 5.6 µM | AID 871 | U3A cells, IL-6 STAT3-luciferase reporter, luminescence; 100% = signal with IL-6 EC80 alone | 190,000 tested, 0.91% active;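 active = activation above the screen-wide mean of compound activation plus 3 SD, cut at about 130% in these data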;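 also: 0% = background luminescence of wells with medium and substrate only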
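Material: human U3A cells carrying STAT3-luciferase construct. Measured by: reporter luminescence signal. Timing: compound 1 h, then IL-6 6 h at 37 °C.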
STAT1 blocker: inhibitors of IFN-gamma induced STAT1 signaling | AID 920 | inhibition, % at 5.5 µM | NIH 3T3 STAT1-luciferase reporter, luminescence | 200,000 tested, 0.35% active;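 active = inhibition above a set limit, the mean inhibition across all tested compounds plus 3 SD, cut at about 34% in these data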;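 also: 0% = IFN-gamma with DMSO and 100% = IFN-gamma with 300 µM nifuroxazide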
PERK inhibitor: human PERK inhibition, primary cell-based screen; 220,000 tested, 0.17% active; AID 1416; inhibition, % at 5.6 µM; Q9NZJ5; CHO PERK-DD fusion, SEAP luminescence translation reporter;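 active = inhibition above the mean inhibition of all tested compounds plus 3 SD, set separately per screening campaign, cut at about 2.9% in these data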;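 also: PERK kinase domain activated by AP20187 dimerizer at 100 nM; 0% = DMSO with dimerizer and 100% = rapamycin at 8.4 µM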
Numbers without * were called inactive; / = not tested or not shown; ! = a repeat was not active. Sampled rows, rich in hits. Any-hit rate of the full collection: about 1.8%.

SMILES	STAT3 blocker	STAT3 act	STAT1 blocker	PERK inhibitor
Cc1ccc(C2NC(=O)NC3=C2CCc2ccccc23)cc1 (stereo not given)	-34	134*	13	0
CC(=O)Oc1c(/C=C(\C#N)C(N)=O)[nH]c2ccccc12	-5	105	6	2.9*
O=c1cc(-c2ccccc2)nc(/C=C/c2ccccc2)[nH]1	/	/	/	1
N#C[C@H]1[C@H](c2ccccc2)[C@](C#N)(C(=O)c2ccccc2)[C@@H]2C=Cc3ccccc3N21	-31	133*	17	0
O=C(CSc1nccn1-c1ncc(C(F)(F)F)cc1Cl)c1ccc(Cl)cc1	-101	197*	-36	1
Cc1ccc(C(=O)NCCSC2CCCCC2)cc1S(=O)(=O)Nc1ccccc1	13	94	-3	-1
CN=C1SC(CC(=O)Nc2ccccc2F)C(=O)N1C (stereo not given)	-9	106	-17	4.4*
CC1CCc2nc(NC(=O)C3COc4ccccc4O3)sc2C1 (stereo not given)	91*	28	49*	0
O=C(OCc1nc2ccccc2s1)c1cccs1	-57	151*	-40	0
Cc1cc(C)c2cc(C#N)c(NCCOC(=O)c3ccccc3C)nc2c1	10	101	4	3.2*
C=C(C)CSc1nc2ncccc2[nH]1	3	101	-5	1
CSc1ncc2ncn(C3OC(CO)C(O)C3O)c2n1 (stereo not given)	/	/	/	0
CC(=O)Nc1nonc1-c1ccccc1	5	101	1	3.2*
c1ccc2c(-c3nc(-c4ccncc4)no3)cccc2c1	-37	136*	-32	1
NC(=O)C1CCN(c2nc(-c3ccccc3)nc3ccccc23)CC1	4	100	8	0
Cc1c(C#N)sc(C(N)=O)c1C	-2	105	5	1
O/N=C/c1ccc(-c2cc(Cl)ccc2Cl)o1	13	91	0	0
O=C(Nc1nc2ccccc2n1CCN1CCCCC1)c1ccc(Cl)cc1	-18	122	0	0
CCOC(=O)c1ccc(N=c2sc(C(=O)OC)cc(=O)n2C2CC2)cc1	-2	105	5	3.1*
O=C(Nc1cnc2ccccc2c1)c1cccc(-n2cnnn2)c1	-34	138*	-38	0
Cc1ccc2nc(-c3ccc(SCC(=O)N4CCc5ccccc54)nc3)[nH]c2c1	-43	143*	-35	-1
O=C(CS(=O)(=O)c1ccccc1)Nc1nc2ccccc2s1	-31	133*	-8	0
Cc1csc(-c2cnn(-c3ccccc3)c2NC(=O)c2cccc(C(F)(F)F)c2)n1	-11	108	-4	-1
Nc1ccc(Oc2cccc(Oc3ccc(N)cc3)c2)cc1	51*	60	39*	2
c1ccc2c(-c3c[nH]c4ccccc34)c3ccccc3nc2c1	19	92	3	0
SMILES	STAT3 blocker	STAT3 act	STAT1 blocker	PERK inhibitor
Cn1cnc2cc(NC(=O)c3cccs3)ccc21	15	88	-29	2
COc1ccc(OC)c(NC(=O)CSc2nncc3ccc(OC)c(OC)c23)c1	/	/	/	-2
NNc1nc2c(F)cccc2s1	-56	152*	-51	1
Cc1cc(C2=NNC(=NC3CC3)SC2)c(C)n1Cc1ccco1	85*	29	52*	0
Cc1cc(C)c(NC(=O)C(C)(C)C)c(Cl)c1	8	99	9	-1
Cc1nn(C)c(C)c1/C=N/NC(=O)CCn1nc(C)c([N+](=O)[O-])c1C	0	96	3	0
Cc1cc(C(=O)COC(=O)c2cccn2C)c(C)n1Cc1ccco1	69*	46	37*	0
O=C(NC(=S)Nc1ccc(Cl)cn1)c1cccs1	-48	151*	-105	1
Cc1nc2cc(NC(=O)Nc3ccccc3Cl)ccc2n1C	84*	30	40*	0
COc1ccc(N2CCN(c3ncnc4c3[nH]c3ccccc34)CC2)cc1	77*	35	41*	-2
COC(=O)C1=C(C)N(CCc2ccc(OC)c(OC)c2)C(=O)/C1=C\N(C)C	-1	101	0	0
Cc1c(C(=O)Nc2nc3ccccc3[nH]2)oc2ccccc12	-58	145*	-66	-1
Cc1ccc(S(=O)(=O)Nc2nc3ccccc3s2)cc1	-6	103	5	0
Cc1cc(Cl)ccc1Oc1nccc(N(C)C)c1C#N	29	84	-7	0
C=CCSc1nc2c(cnn2-c2ccccc2)c(=O)n1N	/	/	/	0
CCc1ccc(C2=NN(C(=O)OC)C(O)(C(F)(F)F)C2)cc1 (stereo not given)	69*	48	38*	1
Cc1sc2ncn(CC(=O)OC(C)C)c(=O)c2c1C	-3	103	-1	0
CCOC(=O)C(CC)(CC)C(=O)/C=C/c1ccc(Br)cc1	-3	113	13	3.2*
Nc1ccc2nc(-c3ccc(N)c(Cl)c3)[nH]c2c1	35	72	-49	0
CN(C)c1ccc(C(=O)Nc2nc3c(s2)CCCC3)cc1	40	71	-21	1
CCOc1ccccc1CNCc1ccc(C(=O)O)cc1	9	100	4	2
CCOc1ccc(C2c3[nH]c4ccccc4c3CCN2CCCn2cccn2)cc1 (stereo not given)	-32	134*	2	1
Oc1ccc(-c2n[nH]c(C(F)(F)F)c2-c2ccccc2)c(O)c1	72*	40	41*	0
Cc1cc(=O)nc2c3ccccc3n(CC(=O)Nc3ccccc3Br)n12	/	/	/	-1
CCCc1nc2ccccc2n1CCc1ccccc1	16	89	2	-1
SMILES	STAT3 blocker	STAT3 act	STAT1 blocker	PERK inhibitor
O=C(NNc1ccccc1F)c1ccccc1	/	/	/	5.0*
CC1=NC(=O)C(N=Nc2cccc3ccccc23)N1c1ccccc1 (stereo not given)	-68	159*	4	2
CCCCCN1C=CC(=C2C(=O)c3ccccc3C2=O)C=C1	107*	9	97*	0
CC1=NN(c2ccccc2)C(=O)/C1=C\c1c(C)[nH]n(-c2ccccc2)c1=O	-49	144*	-1	1
c1ccc(-c2cc(-c3nn4c(-c5ccco5)nnc4s3)c3ccccc3n2)cc1	0	101	2	0
COc1ccc(-n2cc(CNCCc3cnc[nH]3)c(-c3cccc(F)c3)n2)cc1	3	100	-1	0
COc1ccc2c(C)cc(SCC(=O)N(C)C3CCS(=O)(=O)C3)nc2c1 (stereo not given)	4	103	5	0
O=C(/C=C\Nc1ccccn1)c1ccc(Cl)cc1	100*	21	56*	1
CCn1cc(CN2CCc3c([nH]c4ccccc34)C2c2ccc(F)c(OC)c2)c(C)n1 (stereo not given)	-7	111	-1	-1
CC(=O)OCC(=O)Nc1c(C)cccc1C	0	108	-4	0
COc1ccc(C(=O)N2c3ccccc3C=CC2C#N)cc1 (stereo not given)	6	91	2	0

Compound activity: PubChem, The Scripps Research Institute Molecular Screening Center
